# Like-named read-outs stand apart in the source and are kept apart here.
# Key:
# [1] = tested on: Oct1+/+ and Oct1-/- mice; assay: Toxicity study of CDPCP in Oct1+/+ and Oct1-/- mice; format: in vivo, mouse; details: for Kidney histopathological examination (affected/examined animals) / Liver histopathological examination (affected/examined animals): 24 hr after third i.v. dose; for liver-to-body-weight ratio increase compared with saline-treated mice: 120 mg/kg reduced to 90 mg/kg
# Method in brief: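 Male Oct1+/+ and Oct1-/- mice (8 weeks, ≥9 per group) were randomised to saline or test compound. Dosing was by tail vein once weekly ×3 (120 mg/kg initially, later 90 mg/kg). Body weight was recorded three times weekly. Mice were fasted ≥16 h and killed under isoflurane 24 h after the last dose. Measures: serum ALT/AST/ALKP and liver weight. Liver and kidney were fixed in 4% paraformaldehyde, paraffin-embedded and H&E stained; affected/examined animals were counted.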
# [2] = tested on: primary mouse hepatocytes; format: in vitro ADME
# [3] = Oct1+/+ mice, i.v. once weekly for 3 weeks
# [4] = Oct1-/- mice, i.v. once weekly for 3 weeks
compound,measurement,setting,value
"[NH3+][Pt-2]([NH3+])([Cl])[n+]1ccccc1 (stereo not drawn) [CDPCP, cis-diammine(pyridine)chloroplatinum(II)]",Kidney histopathological examination (affected/examined animals),[1]; OCT1+/+ mice,Normal (4/4)
same,Liver histopathological examination (affected/examined animals),[1]; OCT1+/+ mice,Severe swollen hepatocytes (3/4); Mild swollen hepatocytes(1/4)
same,Kidney histopathological examination (affected/examined animals),[1]; OCT1-/- mice,Kidney tube protein contents (3/4); kidney hyaline necrosis (1/4)
same,Liver histopathological examination (affected/examined animals),[1]; OCT1-/- mice,Mild swollen hepatocytes(1/4)
same,serum BUN levels vs saline,[1]; Oct1+/+ mice,significantly reduced
same,actual liver weight,[1]; [3],1.23 g
same,liver-to-body-weight ratio increase compared with saline-treated mice,[1]; [3],28.8%
same,serum glucose levels,"[1]; Oct1+/+ mice, vs saline",significant increase
same,total serum protein levels,"[1]; Oct1+/+ mice, vs saline",significant decrease
same,serum BUN vs saline,[1]; Oct1-/- mice,not affected
same,actual liver weight,[1]; [4],1.02 g
same,liver-to-body-weight ratio increase compared with saline-treated mice,[1]; [4],14.7%
same,serum creatinine levels vs saline,[1]; both Oct1+/+ and Oct1-/- mice,not significantly different
same,"dose resulting in significant changes in body weight, liver-to-body-weight ratio, liver function and hematology",[1]; dose-range finding toxicity study,≥ 90 mg/kg
same,histological examination of intestine,[1]; either Oct1+/+ or Oct1-/- mice,no signs of intestinal toxicity
same,"activities of ALT, AST and ALKP","[1]; either Oct1+/+ or Oct1-/- mice, i.v. once weekly for 3 weeks",not affected
same,body weight loss in Oct1-/- mice compared with Oct1+/+ mice,[1]; i.v. once weekly for 3 weeks,much greater
same,ALT,"[1]; wild-type mice, 120 mg/kg, dose-finding studies (data not shown)",significant increases
same,"hepatocellular uptake, wild-type as fold of Oct1-/-","[2]; 10 μM, 1 hr",2.9 fold
same,hepatocellular uptake,"[2]; hepatocytes from Oct1-/- mice, 10 μM, 1 hr",87.8 ± 7.61 pmol/mg protein/hr
same,hepatocellular uptake,"[2]; hepatocytes from Oct1-/- mice, 10 μM, 1 hr, co-incubation with disopyramide 150 μM",95.8 ± 17.6 pmol/mg protein/hr
same,hepatocellular uptake,"[2]; hepatocytes from Oct1 wild-type mice, 10 μM, 1 hr",251 ± 94.6 pmol/mg protein/hr
same,hepatocellular uptake,"[2]; hepatocytes from Oct1 wild-type mice, 10 μM, 1 hr, co-incubation with disopyramide 150 μM",55.9 ± 1.41 pmol/mg protein/hr
same,fold decrease in platinum uptake by disopyramide,"[2]; hepatocytes from Oct1 wild-type mice, disopyramide 150 μM",4.5 fold
